Laboratory results reported in ChEMBL document CHEMBL1123978, “Synthesis and antineoplastic evaluation of 1,4-bis(aminoalkanamido)-9,10-anthracenediones” (J Med Chem, 1988).
Values after ≈ are worked out from the molar mass of the structure shown.

What was measured:
P338 [1] = assay: Ratio of medium survival time expressed as percent of untreated controls (dose 12.5 mg/kg); assay type: functional, Mus musculus
Summary of the method: (§1)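 BDF1 mice inoculated ip on day 0 with 10^6 P388 lymphocytic leukemia cells. Drug given ip on days 1–5 following NCI protocols, at the dose stated. Eight mice per treatment group. Mean survival time was computed per group, and % T/C = (MST treated/MST control) × 100.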

P338 [2] = assay: Survivor recorded on day 4 after day of first injection as a measure of drug toxicity (dose 3.12 mg/kg); 8/8; assay type: functional, Mus musculus
P338 [3] = assay: Survivor recorded on day 4 after day of first injection as a measure of drug toxicity (dose 1.6 mg/kg); 8/8; assay type: functional, Mus musculus
P338 [4] = assay: Ratio of medium survival time expressed as percent of untreated controls (dose 3.12 mg/kg); assay type: functional, Mus musculus; summary of the method: as §1
P338 [5] = assay: Survivor recorded on day 4 after day of first injection as a measure of drug toxicity (dose 6.25 mg/kg); 8/8; assay type: functional, Mus musculus
P338 [6] = assay: Survivor recorded on day 4 after day of first injection as a measure of drug toxicity (dose 12.5 mg/kg); 8/8; assay type: functional, Mus musculus
HeLa = assay: Effective concentration required to inhibit by 50% the growth of HeLa S3 cells; assay type: functional, cell-based; conditions: Homo sapiens
Summary of the method: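 HeLa S3 cultures were given compounds dissolved in water, at final concentrations of 0.005–5 μg/mL in the incubation medium. EC50 is the concentration that inhibited the increment of cellular protein by 50%, read from dose-response curves.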

P338 [7] = assay: Survivor recorded on day 4 after day of first injection as a measure of drug toxicity (dose 50 mg/kg); 0/8; assay type: functional, Mus musculus
P338 [8] = assay: Ratio of medium survival time expressed as percent of untreated controls (dose 6.25 mg/kg); assay type: functional, Mus musculus; summary of the method: as §1
P338 [9] = assay: Ratio of medium survival time expressed as percent of untreated controls (dose 1.6 mg/kg); assay type: functional, Mus musculus; summary of the method: as §1
P338 [10] = assay: Ratio of medium survival time expressed as percent of untreated controls (dose 25 mg/kg); Toxic; assay type: functional, organism-based; parameters: dose 25 mg/kg; conditions: Mus musculus, at 25 mg/kg
P338 [11] = assay: Survivor recorded on day 4 after day of first injection as a measure of drug toxicity (dose 25 mg/kg); 6/8; assay type: functional, Mus musculus
L1210 = assay: Effective concentration required to inhibit by 50% the growth of L1210 cells; assay type: functional, cell-based; conditions: Mus musculus
Summary of the method: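 Mouse L1210 leukemia cells were grown in RPMI 1640 with 5% fetal calf serum, penicillin and streptomycin at 37 °C in humidified air–5% CO2, and seeded at 5 × 10⁴ cells/mL. Compounds dissolved in 50% ethanol were added at four concentrations. EC50 is the concentration giving 50% growth inhibition after 48 h, measured by cell protein content.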

P338 [12] = assay: Survivor recorded on day 4 after day of first injection as a measure of drug toxicity(dose 3.12 mg/kg); 8/8; assay type: functional, Mus musculus
P338 [13] = assay: Ratio of medium survival time expressed as percent of untreated controls(dose 50 mg/kg); assay type: functional, Mus musculus; summary of the method: as §1
P338 [14] = assay: Ratio of medium survival time expressed as percent of untreated controls(dose 6.25 mg/kg); assay type: functional, Mus musculus; summary of the method: as §1
P338 [15] = assay: Survivor recorded on day 4 after day of first injection as a measure of drug toxicity(dose 1.5 mg/kg); 8/8; assay type: functional, Mus musculus
P338 [16] = assay: Survivor recorded on day 4 after day of first injection as a measure of drug toxicity(dose 12.5 mg/kg); 8/8; assay type: functional, Mus musculus
P338 [17] = assay: Ratio of medium survival time expressed as percent of untreated controls(dose 25 mg/kg); assay type: functional, Mus musculus; summary of the method: as §1
P338 [18] = assay: Ratio of medium survival time expressed as percent of untreated controls(dose 1.5 mg/kg); assay type: functional, Mus musculus; summary of the method: as §1
P338 [19] = assay: Survivor recorded on day 4 after day of first injection as a measure of drug toxicity(dose 6.25 mg/kg); 8/8; assay type: functional, Mus musculus
P338 [20] = assay: Survivor recorded on day 4 after day of first injection as a measure of drug toxicity(dose 50 mg/kg); 8/8; assay type: functional, Mus musculus
P338 [21] = assay: Ratio of medium survival time expressed as percent of untreated controls(dose 12.5 mg/kg); assay type: functional, Mus musculus; summary of the method: as §1
P338 [22] = assay: Survivor recorded on day 4 after day of first injection as a measure of drug toxicity(dose 25 mg/kg); 8/8; assay type: functional, Mus musculus
P338 [23] = assay: Ratio of medium survival time expressed as percent of untreated controls(dose 3.12 mg/kg); assay type: functional, Mus musculus; summary of the method: as §1
P338 [24] = assay: Survivor recorded on day 4 after day of first injection as a measure of drug toxicity(dose 12.5 mg/kg); 6/6; assay type: functional, Mus musculus
P338 [25] = assay: Survivor recorded on day 4 after day of first injection as a measure of drug toxicity(dose 3.12 mg/kg); 6/6; assay type: functional, Mus musculus
P338 [26] = assay: Survivor recorded on day 4 after day of first injection as a measure of drug toxicity(dose 25 mg/kg); 6/6; assay type: functional, Mus musculus
P338 [27] = assay: Survivor recorded on day 4 after day of first injection as a measure of drug toxicity(dose 6.25 mg/kg); 6/6; assay type: functional, Mus musculus
P338 [28] = assay: Ratio of medium survival time expressed as percent of untreated controls (dose 2.5 mg/kg); assay type: functional, Mus musculus; summary of the method: as §1
P338 [29] = assay: Ratio of medium survival time expressed as percent of untreated controls (dose 20 mg/kg); assay type: functional, Mus musculus; summary of the method: as §1
P338 [30] = assay: Ratio of medium survival time expressed as percent of untreated controls(dose 40 mg/kg); Toxic; assay type: functional, organism-based; parameters: dose 40 mg/kg; conditions: Mus musculus, at 40 mg/kg; summary of the method: as §1
P338 [31] = assay: Survivor recorded on day 4 after day of first injection as a measure of drug toxicity (dose 20 mg/kg); 8/8; assay type: functional, Mus musculus
P338 [32] = assay: Ratio of medium survival time expressed as percent of untreated controls (dose 10 mg/kg); assay type: functional, Mus musculus; summary of the method: as §1
P338 [33] = assay: Survivor recorded on day 4 after day of first injection as a measure of drug toxicity (dose 2.5 mg/kg); 8/8; assay type: functional, Mus musculus
P338 [34] = assay: Ratio of medium survival time expressed as percent of untreated controls(dose 1.25 mg/kg); assay type: functional, Mus musculus; summary of the method: as §1
P338 [35] = assay: Survivor recorded on day 4 after day of first injection as a measure of drug toxicity (dose 40 mg/kg); 8/8; assay type: functional, Mus musculus
P338 [36] = assay: Survivor recorded on day 4 after day of first injection as a measure of drug toxicity (dose 5 mg/kg); 8/8; assay type: functional, Mus musculus
P338 [37] = assay: Survivor recorded on day 4 after day of first injection as a measure of drug toxicity(dose 1.25 mg/kg); 8/8; assay type: functional, Mus musculus
P338 [38] = assay: Ratio of medium survival time expressed as percent of untreated controls (dose 5 mg/kg); assay type: functional, Mus musculus; summary of the method: as §1
P338 [39] = assay: Survivor recorded on day 4 after day of first injection as a measure of drug toxicity (dose 10 mg/kg); 8/8; assay type: functional, Mus musculus

CN(C)CCC(=O)Nc1ccc(NC(=O)CCN(C)C)c2c1C(=O)c1ccccc1C2=O
T/C (P338 [1]): 100%
Survival (P338 [2]): 8
Survival (P338 [3]): 8
T/C (P338 [4]): 91%
Survival (P338 [5]): 8
Survival (P338 [6]): 8
EC50 (HeLa): 0.05 µg/mL (≈ 0.115 µM)
Survival (P338 [7]): 0
T/C (P338 [8]): 100%
T/C (P338 [9]): 91%
T/C (P338 [10]): Toxic
Survival (P338 [11]): 6
EC50 (L1210): 0.36 µg/mL (≈ 0.825 µM)

O=C(CNCCO)Nc1ccc(NC(=O)CNCCO)c2c1C(=O)c1ccccc1C2=O
EC50 (HeLa): 1.41 µg/mL (≈ 3.2 µM)
EC50 (L1210): > 5 µg/mL

CN(C)CC(=O)Nc1ccc(NC(=O)CN(C)C)c2c1C(=O)c1ccccc1C2=O
EC50 (HeLa): 0.39 µg/mL (≈ 0.955 µM)
EC50 (L1210): 2.26 µg/mL (≈ 5.53 µM)

CNCC(=O)Nc1ccc(NC(=O)CNC)c2c1C(=O)c1ccccc1C2=O
Survival (P338 [12]): 8
T/C (P338 [13]): 111%
T/C (P338 [14]): 111%
Survival (P338 [15]): 8
Survival (P338 [16]): 8
T/C (P338 [17]): 100%
T/C (P338 [18]): 100%
EC50 (HeLa): 0.14 µg/mL (≈ 0.368 µM)
Survival (P338 [19]): 8
Survival (P338 [20]): 8
T/C (P338 [21]): 100%
Survival (P338 [22]): 8
T/C (P338 [23]): 100%
EC50 (L1210): 0.79 µg/mL (≈ 2.08 µM)

O=C1c2ccccc2C(=O)c2c(NCCNCCO)ccc(NCCNCCO)c21 [AMETANTRONE]
Survival (P338 [24]): 6
T/C (P338 [14]): 210%
T/C (P338 [17]): 200%
EC50 (HeLa): 0.17 µg/mL (≈ 0.412 µM)
T/C (P338 [21]): 300%
Survival (P338 [25]): 6
Survival (P338 [26]): 6
T/C (P338 [23]): 190%
EC50 (L1210): 1.77 µg/mL (≈ 4.29 µM)
Survival (P338 [27]): 6

CNCCC(=O)Nc1ccc(NC(=O)CCNC)c2c1C(=O)c1ccccc1C2=O
T/C (P338 [28]): 120%
T/C (P338 [29]): 120%
T/C (P338 [30]): Toxic
Survival (P338 [31]): 8
T/C (P338 [32]): 130%
Survival (P338 [33]): 8
T/C (P338 [34]): 110%
EC50 (HeLa): 0.08 µg/mL (≈ 0.196 µM)
Survival (P338 [35]): 8
Survival (P338 [36]): 8
Survival (P338 [37]): 8
T/C (P338 [38]): 130%
EC50 (L1210): 1.28 µg/mL (≈ 3.13 µM)
Survival (P338 [39]): 8

O=C1c2c(O)ccc(O)c2C(=O)c2c(NCCNCCO)ccc(NCCNCCO)c21 [MITOXANTRONE]
EC50 (HeLa): 0.55 µg/mL (≈ 1.24 µM)
EC50 (L1210): > 5 µg/mL
